Results from article PMC5042352 (Analytical methods : advancing methods and applications, 2016).
Where two headings read alike, the source gives them in different places.

Tests used:
[1] = reported; cited from earlier work
[2] = type: in vivo, human (Chinese male healthy subjects); details: mean ± SD, n = 23; for Tmax / T½ (half-life of elimination): single i.m. injection
[3] = Stability of the analytes in human plasma at QC levels; type: in vitro ADME; details: n = 5; for Short-term Dev. (%) / Short-term MCM ± SD: 6 h, r.t.; for Short-term Dev. (%) / Short-term MCM ± SD / Long-term Dev. (%) / Long-term MCM ± SD / Freeze–thaw Dev. (%) / Freeze–thaw MCM ± SD: human plasma; for Long-term Dev. (%) / Long-term MCM ± SD: 40 days; for Long-term Dev. (%) / Long-term MCM ± SD / Freeze–thaw Dev. (%) / Freeze–thaw MCM ± SD: −40 °C; for The autosampler Dev. (24h, %) / The autosampler MCM ± SD (24h) / The autosampler Dev. (48h, %) / The autosampler MCM ± SD (48h): autosampler r.t.; for Freeze–thaw Dev. (%) / Freeze–thaw MCM ± SD: four cycles
Outline: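 QC plasma made by spiking working solution into drug-free human plasma (1:9); the phosphate ester is pre-stabilised with 2M sodium cacodylate and 50% KF. Freeze-thaw: frozen at −40 °C for 24 h, thawed at 25 °C. Short-term: 6 h at room temperature. Long-term: −40 °C for 40 days. Quantified by UPLC-MS/MS against 1/x-weighted analyte/IS peak-area-ratio calibration curves.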

## CCC(=O)O[C@]1(C(=O)CO)[C@@H](C)C[C@H]2[C@@H]3CCC4=CC(=O)C=C[C@]4(C)[C@@]3(F)[C@@H](O)C[C@@]21C [B17P, betamethasone 17-monopropionate]
[1]
  elimination half-life time: 80.8 h
[2]; Reference formulation
  AUC0–∞: 281.7 ± 91.50 × 10^−9 mol·dm^−3·h^−1
  Tmax: 17.74 ± 13.04 h
  T½ (half-life of elimination): 106.6 ± 35.93 h
[2]; Test formulation
  AUC0–∞: 305.4 ± 108.1 × 10^−9 mol·dm^−3·h^−1
  Tmax: 19.83 ± 12.27 h
  T½ (half-life of elimination): 101.3 ± 39.43 h
[2]; Test formulation, t = 4 h (BDP), 120 h (BOH), 360 h (B17P)
  AUC0–t: 259.2 ± 89.1 × 10^−9 mol·dm^−3·h^−1
[3]; high QC
  Short-term Dev. (%): −8.39%
  Short-term MCM ± SD: 3.435 ± 0.353 × 10^−9 mol·dm^−3
  Long-term Dev. (%): 10.5%
  Long-term MCM ± SD: 4.185 ± 0.616 × 10^−9 mol·dm^−3
  The autosampler Dev. (24h, %): −12.14%
  The autosampler MCM ± SD (24h): 3.295 ± 0.304 × 10^−9 mol·dm^−3
  The autosampler Dev. (48h, %): −4.7%
  The autosampler MCM ± SD (48h): 3.574 ± 0.531 × 10^−9 mol·dm^−3
  Freeze–thaw Dev. (%): 2.2%
  Freeze–thaw MCM ± SD: 3.832 ± 0.330 × 10^−9 mol·dm^−3
[3]; low QC
  Short-term Dev. (%): 9.09%
  Short-term MCM ± SD: 0.214 ± 0.020 × 10^−9 mol·dm^−3
  Long-term Dev. (%): 4.54%
  Long-term MCM ± SD: 0.205 ± 0.027 × 10^−9 mol·dm^−3
  The autosampler Dev. (24h, %): 5.68%
  The autosampler MCM ± SD (24h): 0.208 ± 0.022 × 10^−9 mol·dm^−3
  The autosampler Dev. (48h, %): −5.68%
  The autosampler MCM ± SD (48h): 0.185 ± 0.025 × 10^−9 mol·dm^−3
  Freeze–thaw Dev. (%): 12.5%
  Freeze–thaw MCM ± SD: 0.221 ± 0.335 × 10^−9 mol·dm^−3
[3]; middle QC
  Short-term Dev. (%): 2.08%
  Short-term MCM ± SD: 1.196 ± 0.112 × 10^−9 mol·dm^−3
  Long-term Dev. (%): 5.91%
  Long-term MCM ± SD: 1.241 ± 0.129 × 10^−9 mol·dm^−3
  The autosampler Dev. (24h, %): 7.80%
  The autosampler MCM ± SD (24h): 1.266 ± 0.094 × 10^−9 mol·dm^−3
  The autosampler Dev. (48h, %): −5.02%
  The autosampler MCM ± SD (48h): 1.114 ± 0.129 × 10^−9 mol·dm^−3
  Freeze–thaw Dev. (%): 6.62%
  Freeze–thaw MCM ± SD: 1.250 ± 0.112 × 10^−9 mol·dm^−3
